Assay outcomes deposited in PubChem BioAssay by Sanford-Burnham Center for Chemical Genomics.
Hits are enriched below; roughly 0.77% of the tested compounds scored in any of these assays.
mIAP activ: mouse IAP activation. muIAP, CDP-Star luminescence, 30 min; stronger effect = higher value; 1 = vehicle-only enzyme signal, 0 = enzyme-free wells. activation factor at 10 µM. 330,000 compounds, 0.24% hits. AID 2805;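 active = activation factor of at least 2 at 20 µM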
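System: mouse IAP enzyme. Reagent: CDP-Star chemiluminescent phosphatase substrate. Benchmarks: DMSO wells, no-enzyme wells. Times: 30 min enzyme-substrate-compound incubation at room temperature. Detection: luminescence from enzymatic CDP-Star hydrolysis. Doses: test compounds delivered from DMSO solution.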
bIAP activator: intestinal alkaline phosphatase (bovine) activation; activation factor at 20 µM; purified bovine IAP, CDP-star luminescence, 30 min; stronger effect = higher value; fold of DMSO-control signal, blank-subtracted; 200,000 compounds, 0.17% hits;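 active = activation factor of 2 or more at 20 µM, a signal rise over negative controls twice the positive control's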
mIAP inh: blocks mouse intestinal alkaline phosphatase; purified mouse IAP, CDP-Star luminescence, 30 min; inhibition, % at 10 µM; 330,000 compounds, 0.2% hits; AID 2806;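 active = inhibition of at least 40% at 10 µM in the primary screen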
hIAP inh: blocks human intestinal alkaline phosphatase; P09923; purified IAP, CDP-Star luminescence, 30 min; inhibition, % at 10 µM; 330,000 compounds, 0.12% hits;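 active = inhibition reaching a set limit with compound at 10 µM in the primary screen, cut at about 35% in these data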
Target sequence (P09923 whole entry, looked up): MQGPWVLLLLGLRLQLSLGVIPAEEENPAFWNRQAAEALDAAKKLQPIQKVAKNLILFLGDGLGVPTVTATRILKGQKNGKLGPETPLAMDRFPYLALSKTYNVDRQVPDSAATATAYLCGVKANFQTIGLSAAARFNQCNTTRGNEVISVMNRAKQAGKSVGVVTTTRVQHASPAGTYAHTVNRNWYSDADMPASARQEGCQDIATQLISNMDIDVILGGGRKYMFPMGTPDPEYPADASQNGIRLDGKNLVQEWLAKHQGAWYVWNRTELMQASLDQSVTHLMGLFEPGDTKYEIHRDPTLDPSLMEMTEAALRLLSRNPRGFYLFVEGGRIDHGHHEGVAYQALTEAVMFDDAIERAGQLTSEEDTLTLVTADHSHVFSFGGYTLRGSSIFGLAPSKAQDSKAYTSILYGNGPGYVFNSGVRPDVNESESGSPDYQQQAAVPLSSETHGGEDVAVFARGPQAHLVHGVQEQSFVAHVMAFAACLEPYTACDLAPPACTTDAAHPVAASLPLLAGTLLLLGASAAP
hIAP act: increases human intestinal alkaline phosphatase activity | 330,000 compounds, 0.16% hits | P09923 | purified human IAP, CDP-Star luminescence, 30 min; stronger effect = higher value; 1 = vehicle-only enzyme, 0 = enzyme-free background | activation factor at 10 µM;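 active = activation factor of the enzyme at least 2-fold when tested at 20 µM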
bIAP inhibitor: blocks bovine intestinal alkaline phosphatase activity; purified bovine IAP, CDP-star luminescence, 30 min; inhibition, % at 20 µM; 190,000 tested, under 10 active; AID 1019;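 active = over 50% inhibition of intestinal alkaline phosphatase at 20 µM in the single-dose screen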
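Assay system – bovine IAP enzyme · Quantity – bovine IAP at 1/65,000,000 final dilution · Detection – CDP-star luminescence signal · Times – 30 min reaction at room temperature · Also added – CDP-star substrate at 30 µM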
mIAP inh confirm: mouse IAP inhibition confirmation | shares compounds with mIAP inh | purified mouse IAP, CDP-Star luminescence, 30 min | inhibition, % at 10 µM | 11,000 compounds, 4.7% hits | AID 434971;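 active = inhibition of at least 40% at 10 µM in either of the two replicates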
A number is an active result; i = inactive; nt = no result given.

SMILES | mIAP activ | bIAP activator | mIAP inh | hIAP inh | hIAP act | bIAP inhibitor | mIAP inh confirm
CSC1=C(C#N)C(c2ccccc2)C(C(C)=O)=C(C)N1 (configuration not stated) | i | i | i | i | i | i | nt
Cn1c(=O)c2[nH]c(N=NNc3ccccc3F)nc2n(C)c1=O | i | nt | i | i | i | nt | nt
CSc1cccc(NC(=O)Nc2ccccc2)c1 | 2.8 | i | i | i | i | i | i
O=C(NCC1CCN(Cc2cccc(Cl)c2)CC1)Nc1ccccc1Cl | 2.73 | nt | i | i | i | nt | i
O=C(CN1C(=O)/C(=C/c2ccccc2)SC1=S)NNC(=O)c1ccccc1O | i | i | 41 | i | i | i | 43
COc1ccc(CCNC(=O)c2cc(-c3cc(Cl)cc(Cl)c3)oc2C)cc1 | 4 | i | i | i | i | i | i
Cc1nnc(NC(=O)Nc2cccc(Cl)c2)s1 | i | i | i | i | i | i | nt
OC[C@@H]1[C@@H](c2ccccc2)C(c2cccc(Cl)c2)=NN1c1ccccc1 | 2.5 | nt | i | nt | nt | nt | i
COc1cc(/C=C2/CC/C(=C/c3ccc(O)c(OC)c3)C2=O)ccc1O | i | nt | i | i | i | nt | nt
O=C(CSc1nc2ccccc2c(=O)[nH]1)c1ccc(O)c(O)c1 | i | i | 62 | i | i | nt | 72
COc1ccc(N=C2NC(=O)/C(=C\C=C\c3ccco3)S2)cc1 | i | i | i | i | i | i | nt
O=C1c2cccc(O)c2C(=O)c2c(O)cc(CO)cc21 | i | nt | 45 | i | i | nt | 52
Cc1ccc(CN2CCC(CNC(=O)Nc3ccccc3F)CC2)cc1 | i | nt | i | i | i | nt | nt
O=C1c2c(O)cc(O)cc2O[C@H](c2ccc(O)cc2)[C@H]1O | i | nt | i | i | i | nt | nt
C=CCc1ccccc1OCC(=O)NNC(=S)NCc1ccccc1 | i | nt | i | i | i | nt | nt
CC(C)C(C)NC(=O)COC(=O)c1cc(S(=O)(=O)N(C)C)ccc1N1CCCC1 (configuration not stated) | i | i | i | i | i | i | nt
O=C(Nc1ccc(Cl)cc1)Nc1cc(S(=O)(=O)N2CCOCC2)ccc1N1CCCC1 | 2.9 | i | i | i | i | i | i
Nc1c(C(=O)Nc2ccccc2F)sc2nc(-c3ccco3)ccc12 | i | i | 48 | i | i | i | 61
Cc1ccc(/C=C2\SC(=S)N(C3CCS(=O)(=O)C3)C2=O)o1 (configuration not stated) | i | i | i | i | i | i | nt
O=c1c2c3c(sc2[nH]c(=S)n1Cc1ccco1)CCC3 | i | nt | 59.0 | i | i | nt | 63.8
CCOC(=O)c1cnn(-c2ccc(F)cc2)c1N | i | i | i | i | i | i | nt
Cn1ccnc1SCC(=O)Nc1ccc(Br)cc1C(F)(F)F | i | nt | i | i | i | nt | nt
CC(O)c1cccc(NC(=O)Nc2cccc(NC(=O)Nc3cccc(C(C)O)c3)c2)c1 (configuration not stated) | 2.5 | nt | i | i | i | nt | i
CCN(C(=O)CSc1nnnn1C)C1CCS(=O)(=O)C1 (configuration not stated) | i | nt | i | i | i | nt | nt
Nc1c(N)c2ccccc2oc1=O | i | i | i | i | i | i | nt
SMILES | mIAP activ | bIAP activator | mIAP inh | hIAP inh | hIAP act | bIAP inhibitor | mIAP inh confirm
CCOC(=O)c1ccc(NC(=S)NC(=O)C2CCCC2)cc1 | i | nt | i | i | i | nt | nt
CSCCC(NC(=O)c1ccccc1Cl)C(=O)NNC(=O)c1ccccc1O (configuration not stated) | i | nt | i | i | i | nt | nt
O=C(Nc1ccc(Cl)cc1Cl)NC1CCN(S(=O)(=O)c2ccc(F)cc2)CC1 | 5.4 | nt | i | i | i | nt | i
CCCCC1=CC2=C(c3ccco3)C(=O)C(C)(OC(=O)c3ccc(OC)cc3)C(=O)C2=CN1Cc1ccc2c(c1)OCO2 (configuration not stated) | i | nt | 43.5 | i | i | nt | 49.7
Cc1ccc(NC(=O)NCC2CCN(Cc3cccc(Cl)c3)CC2)c(Cl)c1 | 3.46 | i | i | i | i | i | i
C=CCn1c(-c2ccc(OC)cc2)nc2ccccc21 | i | i | i | i | i | i | nt
COC(=O)c1ccc(NS(=O)(=O)c2ccc3[nH]c(=O)oc3c2)cc1 | i | nt | 70 | i | i | nt | 74
